Data from BindingDB's records for doi:10.1021/np1002065 (The Ohio State University, 2010).

Key:
[1] = target: Transcription factor p65 (Human, UniProt Q04206); assay: Inhibition of NFkappa p65 isolated from nuclear extract of human HeLa cells assessed as blockade of binding to biotinylated consesus sequence by chemiluminescence assay
Procedure, shortened: (§1)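 ELISA-format transcription factor assay. HeLa nuclear extract was treated with samples, and activated p50 or p65 bound to a biotinylated consensus sequence was detected by chemiluminescence on a plate reader. IC50 reported in μM.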

[2] = target: T1, Nuclear factor NF-kappa-B p105 subunit (Homo sapiens, UniProt P19838); assay: Inhibition of NFkappa p50 isolated from nuclear extract of human HeLa cells assessed as blockade of binding to biotinylated consesus sequence by chemiluminescence assay; procedure, shortened: as §1
T1 sequence (P19838 whole entry): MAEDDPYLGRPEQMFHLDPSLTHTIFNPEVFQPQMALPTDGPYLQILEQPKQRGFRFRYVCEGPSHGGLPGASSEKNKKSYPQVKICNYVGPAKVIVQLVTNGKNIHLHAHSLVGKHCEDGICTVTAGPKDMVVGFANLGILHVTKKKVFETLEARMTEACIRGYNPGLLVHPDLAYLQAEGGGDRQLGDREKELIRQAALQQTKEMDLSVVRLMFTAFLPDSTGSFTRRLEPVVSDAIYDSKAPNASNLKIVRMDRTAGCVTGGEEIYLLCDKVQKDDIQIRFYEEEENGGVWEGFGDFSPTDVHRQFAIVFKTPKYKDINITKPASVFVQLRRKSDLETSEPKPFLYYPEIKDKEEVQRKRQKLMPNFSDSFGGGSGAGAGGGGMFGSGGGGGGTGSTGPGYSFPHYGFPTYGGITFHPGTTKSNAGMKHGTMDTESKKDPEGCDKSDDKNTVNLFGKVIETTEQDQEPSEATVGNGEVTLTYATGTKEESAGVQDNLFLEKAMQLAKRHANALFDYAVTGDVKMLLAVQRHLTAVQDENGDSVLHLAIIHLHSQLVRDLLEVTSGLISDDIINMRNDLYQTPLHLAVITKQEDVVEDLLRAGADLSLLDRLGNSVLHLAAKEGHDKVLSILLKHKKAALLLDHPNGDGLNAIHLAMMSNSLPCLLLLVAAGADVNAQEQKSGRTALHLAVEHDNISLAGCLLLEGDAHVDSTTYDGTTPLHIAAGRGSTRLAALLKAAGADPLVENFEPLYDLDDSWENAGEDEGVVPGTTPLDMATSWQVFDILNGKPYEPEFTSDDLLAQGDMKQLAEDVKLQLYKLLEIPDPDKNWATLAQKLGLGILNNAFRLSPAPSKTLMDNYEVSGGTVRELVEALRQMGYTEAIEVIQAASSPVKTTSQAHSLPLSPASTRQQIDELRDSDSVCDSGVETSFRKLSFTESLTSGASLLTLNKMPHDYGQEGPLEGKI

Sequence of Transcription factor p65 (Q04206 whole entry): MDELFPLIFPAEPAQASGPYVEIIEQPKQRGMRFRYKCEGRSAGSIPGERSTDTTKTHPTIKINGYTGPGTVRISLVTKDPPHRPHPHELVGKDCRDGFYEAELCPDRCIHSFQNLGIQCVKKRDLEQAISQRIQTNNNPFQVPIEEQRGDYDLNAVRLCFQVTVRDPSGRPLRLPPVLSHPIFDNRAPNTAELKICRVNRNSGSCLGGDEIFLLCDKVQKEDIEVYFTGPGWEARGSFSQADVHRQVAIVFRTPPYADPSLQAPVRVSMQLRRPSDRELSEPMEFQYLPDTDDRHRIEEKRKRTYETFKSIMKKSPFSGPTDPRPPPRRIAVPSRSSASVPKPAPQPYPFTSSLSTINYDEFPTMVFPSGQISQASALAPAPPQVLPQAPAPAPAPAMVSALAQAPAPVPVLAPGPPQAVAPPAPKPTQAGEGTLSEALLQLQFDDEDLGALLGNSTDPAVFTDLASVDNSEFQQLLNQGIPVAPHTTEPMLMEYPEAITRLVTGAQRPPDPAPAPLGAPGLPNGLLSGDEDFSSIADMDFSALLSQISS

Row | SMILES | IC50 [1] [µM] | IC50 [2] [µM]
1 | C=C(C)[C@H]1Cc2c(oc3cc(O)c(CC=C(C)C)c(=O)c-3c2O)C2=C1C(=O)C(=O)C(CC=C(C)C)C2=O (stereo partly specified) [Artonin O] | > 10 | > 10
2 | CC1(C)C=Cc2cc3c(cc2O1)Oc1cc(O)ccc1C(=O)C3 [Artoristilbene] | > 10 | > 10
3 | C=C(C)[C@H]1Cc2c(oc3c4c(cc(=O)c-3c2O)OC(C)(C)C=C4)-c2c(O)cc(O)c(O)c21 [artobiloxanthone] | 2.3 | 3.7
